Test results reported in ChEMBL document CHEMBL1123399, “Cardiotonic agents. 3. Synthesis and biological activity of novel 6-(substituted 1H-imidazol-4(5)-yl)-3(2H)-pyridazinones” (J Med Chem, 1986).
Where “and” joins values, the source holds several entries; their conditions need not be identical. Equal values may be shown once.

Columns and labels:
Canis familiaris [1] = assay: Percent change in heart rate in anesthetized dogs at a 0.01 mg/kg; assay type: functional, Canis lupus familiaris
Summary of the method: (§1)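 Acutely instrumented anesthetized dogs, 30 min control period. Drug in saline or dilute HCl/NaOH diluted with saline, given i.v. cumulatively, 0.1 ml/kg over 1 min. Half-log doses 0.01–1.0 mg/kg, 10-30 min between doses. One compound per dog. Heart rate, aortic pressure and LV dP/dtmax recorded as change from preceding baseline. Values are means of two experiments.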

Canis familiaris [2] = assay: Percent change in heart rate in anesthetized dogs at 0.03 mg/kg; assay type: functional, Canis lupus familiaris; summary of the method: as §1
Canis familiaris [3] = assay: Percent change in heart rate in anesthetized dogs at 0.1 mg/kg; assay type: functional, Canis lupus familiaris; summary of the method: as §1
Canis familiaris [4] = assay: Percent change in heart rate in anesthetized dogs at 0.31 mg/kg; assay type: functional, Canis lupus familiaris; summary of the method: as §1
Canis familiaris [5] = assay: Percent change in heart rate in anesthetized dogs at 1 mg/kg; assay type: functional, Canis lupus familiaris; summary of the method: as §1
Canis familiaris [6] = assay: Percent change in blood pressure in anesthetized dogs at 0.01 mg/kg; assay type: functional, Canis lupus familiaris; summary of the method: as §1
Canis familiaris [7] = assay: Percent change in blood pressure in anesthetized dogs at 0.03 mg/kg; assay type: functional, Canis lupus familiaris; summary of the method: as §1
Canis familiaris [8] = assay: Percent change in blood pressure in anesthetized dogs at 0.1 mg/kg; assay type: functional, Canis lupus familiaris; summary of the method: as §1
Canis familiaris [9] = assay: Percent change in blood pressure in anesthetized dogs at 0.31 mg/kg; assay type: functional, Canis lupus familiaris; summary of the method: as §1
Canis familiaris [10] = assay: Percent change in blood pressure in anesthetized dogs at 1 mg/kg; assay type: functional, Canis lupus familiaris; summary of the method: as §1
Canis familiaris [11] = assay: Percent change in dP/dtmax was measured in anesthetized dogs at a dose of 0.01 mg/kg; assay type: functional, Canis lupus familiaris; summary of the method: as §1
Canis familiaris [12] = assay: Percent change in dP/dtmax (contractility) in anesthetized dogs at 1 mg/kg; assay type: functional, Canis lupus familiaris; summary of the method: as §1
[13] = biological target: Phosphodiesterase 3 (Cavia porcellus); assay: Inhibition of guinea pig phosphodiesterase type III
[14] = biological target: Phosphodiesterase 3 (Cavia porcellus); assay: as above; remark: listed apart in the source
Canis familiaris [15] = assay: Percent change in blood pressure in anesthetized dogs 1 mg/kg; assay type: functional, Canis lupus familiaris; summary of the method: as §1
Canis familiaris [16] = assay: Percent change in heart rate in anesthetized dogs; assay type: functional, Canis lupus familiaris; summary of the method: as §1

IC50 [13] [µM] | IC50 [14] [µM] | SMILES | Change (Canis familiaris [1]) | Change (Canis familiaris [2]) [%] | Change (Canis familiaris [3]) [%] | Change (Canis familiaris [4]) [%] | Change (Canis familiaris [5]) [%] | Change (Canis familiaris [6]) [%] | Change (Canis familiaris [7]) [%] | Change (Canis familiaris [8]) [%] | Change (Canis familiaris [9]) [%] | Change (Canis familiaris [10]) [%] | Change (Canis familiaris [11]) | Change (Canis familiaris [12]) [%] | Change (Canis familiaris [15]) [%] | Change (Canis familiaris [16]) [%]
 |  | Cl.O=C1CCC(c2cn(Cc3ccccc3)c(-c3ccccc3)n2)=NN1 | 2% | 1.5 | 19 | 18.5 | 8 | 1 | -0.5 | 0 | -4.5 | -4.75 | 2.5% and 4.5% and 12.5% and 10.5% | 3 |  | 
160 |  | Cn1c(-c2ccc(O)nn2)cnc1-c1ccccc1 | -0.5% | -1 | -1.5 | -3 | -1.5 | 1.5 | 0.75 | -1.75 | -0.25 | -2.5 |  | 17 |  | 
38 |  | Cn1c(C2=NNC(=O)CC2)cnc1-c1ccccc1 | 3% | 3.5 | 4.5 | 5 | 5.5 | 1.75 | 1.75 | 1.5 | 0 | -2.25 | 7% and 10% and 11% and 16.5% | 30.5 |  | 
12.1 |  | Cn1cc(C2=NNC(=O)CC2)nc1-c1ccccc1 | 3.5% | 13 | 29.5 | 34 | 29.5 | -1.2 | -5 | -11.8 | -23.2 | -31.8 |  | 95 |  | 
 |  | Oc1ccc(-c2ccc(-c3ncc[nH]3)cc2)nn1 | 1.5% | 12.5 | 31.5 | 30.5 |  | -1 | -2.5 | -26 | -26.5 |  |  |  |  | 
 | 128 | COc1ccc(-c2nc(C3=NNC(=O)CC3)cn2C)cc1OC | 2.5 | 0.5 | 1.5 | 5 | 8.5 | -1 | -1.25 | -0.25 | 0 | 1.5 | 2% and 2.5% and 9.5% | 0 |  | 
75 |  | COc1ccc(-c2nc(-c3ccc(O)nn3)cn2C)cc1OC | 1.5% | 1 | -0.5 | -1 | 0.5 | 0 | 1.5 | 0 | -1 | -4.5 | 3.5% and 6% and 4.5% and 5% | 13 |  | 
 |  | Cn1cc(-c2ccc(O)nn2)nc1-c1ccccc1 | 1.5% | 9.5 | 21.5 | 50.5 | 63.5 | -1.5 | -0.25 | -6.5 | -15.75 | -31.25 |  | 186 |  | 
 |  | Oc1ccc(-c2cn(Cc3ccccc3)c(-c3ccccc3)n2)nn1 | 3% | -1 | -1 | 3 | 8 | 8.5 | 6.5 | 8 | 3 |  | 21% and 29% and 17% and 28% | 55 | 2 | 
 |  | O=C1CCC(c2ccc(-n3ccnc3)cc2)=NN1 [IMAZODAN] | 0% | 5.6 | 6.2 | 19.2 |  | -0.7 | -4.1 | -5.3 | -13.2 | -22.4 |  |  |  | 33.8
